Among the data in ChEMBL document CHEMBL2010787, “Design and synthesis of novel 5-phenyl-N-piperidine ethanone containing 4,5-dihydropyrazole derivatives as potential antitumor agents” (Eur J Med Chem, 2012) are IC50 values, retold here.

For one test, the system named is MGC-803. As to the kind of experiment: Cytotoxicity against human MGC803 cells after 48 hrs by MTT assay. The class given is functional, cell-based. Particulars: MGC-803, 48 h. In short, it runs like this: (§1)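 Log-phase tumor cells grown in RPMI 1640 with 10% FBS, diluted to 3 × 10⁴ cells/mL, and seeded in 96-well plates. Plates were held 24 h at 37 °C in 5% CO₂, then compounds were added at preset concentrations (6 wells each), with 5-fluorouracil as positive reference. After 48 h exposure, MTT in PBS (2.5 mg/mL) was added for 4 h. Formazan was dissolved in DMSO and read at 570 nm. IC50 is the concentration giving 50% survival; results are the mean of three experiments in triplicate.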
Background: Tetrazolium assays rely on reduction of a dye to a coloured formazan, in cell work by metabolically active cells.

A further test deals with SGC-7901. As to the kind of experiment: Cytotoxicity against human SGC7901 cells after 48 hrs by MTT assay. The class given is functional, cell-based. Particulars: SGC-7901, 48 h. In short, it runs like this: as §1
In test [1] the target is Telomerase reverse transcriptase (Homo sapiens, UniProt O14746). As to the kind of experiment: Inhibition of telomerase activity in human MGC803 cells after 24 hrs by TRAP-PCR-ELISA assay. In general terms: In an ELISA, binding on a coated surface is turned into a signal by an enzyme label.
Telomerase reverse transcriptase, sequence (O14746 whole entry): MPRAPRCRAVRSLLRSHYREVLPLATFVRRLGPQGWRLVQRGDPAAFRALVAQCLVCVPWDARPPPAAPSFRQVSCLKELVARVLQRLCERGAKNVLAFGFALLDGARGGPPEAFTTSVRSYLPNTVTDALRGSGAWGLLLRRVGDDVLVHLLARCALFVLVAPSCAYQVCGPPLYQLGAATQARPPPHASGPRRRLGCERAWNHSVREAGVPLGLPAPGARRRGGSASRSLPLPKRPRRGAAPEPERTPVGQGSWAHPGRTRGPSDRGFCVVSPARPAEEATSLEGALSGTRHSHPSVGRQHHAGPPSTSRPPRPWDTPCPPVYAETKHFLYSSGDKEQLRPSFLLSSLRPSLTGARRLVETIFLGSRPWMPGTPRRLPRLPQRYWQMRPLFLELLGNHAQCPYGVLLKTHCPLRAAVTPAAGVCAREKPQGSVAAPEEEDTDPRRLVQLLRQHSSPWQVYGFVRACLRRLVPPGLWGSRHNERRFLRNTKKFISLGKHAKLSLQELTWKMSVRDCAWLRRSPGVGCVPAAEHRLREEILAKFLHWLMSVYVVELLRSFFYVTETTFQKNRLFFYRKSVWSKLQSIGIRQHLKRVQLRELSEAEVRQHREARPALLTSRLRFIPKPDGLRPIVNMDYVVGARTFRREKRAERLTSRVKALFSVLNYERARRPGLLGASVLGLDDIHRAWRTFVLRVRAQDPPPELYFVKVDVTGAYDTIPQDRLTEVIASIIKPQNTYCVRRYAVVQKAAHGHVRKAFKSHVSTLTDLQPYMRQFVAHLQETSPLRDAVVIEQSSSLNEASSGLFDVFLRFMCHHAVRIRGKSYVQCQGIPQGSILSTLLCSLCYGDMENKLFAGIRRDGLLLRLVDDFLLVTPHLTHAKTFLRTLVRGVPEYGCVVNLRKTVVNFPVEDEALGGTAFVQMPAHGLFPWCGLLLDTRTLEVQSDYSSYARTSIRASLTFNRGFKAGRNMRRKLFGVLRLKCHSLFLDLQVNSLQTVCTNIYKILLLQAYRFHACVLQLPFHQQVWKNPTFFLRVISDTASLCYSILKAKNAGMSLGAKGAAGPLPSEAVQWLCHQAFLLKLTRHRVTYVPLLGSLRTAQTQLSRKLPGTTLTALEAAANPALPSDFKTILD
In another test the test system is Bcap37. As to the kind of experiment: Cytotoxicity against human Bcap37 cells after 48 hrs by MTT assay. The class given is functional, cell-based. Particulars: Bcap37, 48 h. In short, it runs like this: as §1

One may read the IC50 as the concentration that inhibits the measured activity by half. A high value points to weaker potency in that assay. As to `CC1=NN(C(=O)CN2CCC(O)CC2)C(c2ccccc2O)C1` (stereo not given), the IC50 in the test on MGC-803 amounted to 4.12 µM; in the test on SGC-7901, 5.71 µM; in test [1], 9.11 µM; in the test with Bcap37, 18.7 µM.
For the molecule `CC1=NN(C(=O)CN2CCCCC2C)C(c2ccccc2O)C1` (stereo not given), the IC50 in the test on MGC-803 turned out to be 11.7 µM; with SGC-7901, 11.2 µM; in the test on Bcap37 it was 16.3 µM.
For `CCC1CCCCN1CC(=O)N1N=C(C)CC1c1ccccc1O` (stereo not given), in that order: 15.7 µM, 12.9 µM and 10.7 µM.
For `CC1=NN(C(=O)CN2CCC(C)CC2)C(c2ccccc2O)C1` (stereo not given), the IC50 with MGC-803 came out at 3.55 µM; with SGC-7901, 4.6 µM; in test [1], 5.99 µM; in the test on Bcap37 it was 6.81 µM.
In the case of `CC1=NN(C(=O)CN2CCCCC2C(N)=O)C(c2ccccc2O)C1` (stereo not given), the IC50 in the test on MGC-803 was 38.8 µM; in the test with SGC-7901, 39.2 µM; in the test on Bcap37, 41.1 µM.
Consider `CC1=NN(C(=O)CN2CCC(C(F)(F)F)CC2)C(c2ccccc2O)C1` (stereo not given), for which the half-inhibitory concentration (IC50) was determined as 2.64 µM in the test with MGC-803, 3.22 µM in the test with SGC-7901, 8.81 µM in test [1] and 8.55 µM with Bcap37.
For `CC1=NN(C(=O)CN2CCCCC2[N+](=O)[O-])C(c2ccccc2O)C1` (stereo not given), in that order: 28.3 µM, 30.7 µM, 42.1 µM and 32.3 µM.
As to `CCC1CCCCN1CC(=O)N1N=C(c2cc3ccccc3oc2=O)CC1c1ccccc1` (stereo not given), the IC50 in the test with MGC-803 came out at 8.71 µM; with SGC-7901, 6 µM; in the test on Bcap37, 7.3 µM.
In the case of `CC1CCN(CC(=O)N2N=C(c3cc4ccccc4oc3=O)CC2c2ccccc2)CC1` (stereo not given), the IC50 in the test on MGC-803 stood at 3.01 µM; with SGC-7901, 4.7 µM; in test [1], 2 µM; with Bcap37, 6.57 µM.
For `O=C(CN1CCC(Br)CC1)N1N=C(c2cc3ccccc3oc2=O)CC1c1ccccc1` (stereo not given), in that order: 7.01 µM, 10.3 µM, 4.11 µM and 8.76 µM.
Regarding `O=c1[nH]cc(F)c(=O)[nH]1` [FLUOROURACIL], the figures for the IC50 in the test with MGC-803, in the test with SGC-7901 and in the test with Bcap37 were 3.42 µM, 7.11 µM and 5.33 µM, respectively.
Turning to `CC[n+]1c(-c2ccccc2)c2cc(N)ccc2c2ccc(N)cc21` [HOMIDIUM BROMIDE], the 50% inhibitory concentration (IC50) in test [1] is 2.47 µM.
